Screens (PubChem)
T cruzi growth-1: T. cruzi proliferation inhibition | T. cruzi beta-gal in NIH3T3, GalScreen luminescence, 90 h | inhibition, % at 8.34 µM | 77,000 compounds, 5.9% hits | AID 624255;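 active = mean inhibition above about 93%, with at least 55% of replicates each passing it, limit read from the data, passing the limit was not always enough; inconclusive = only one of those two conditions holds; inactive = neither condition holds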
KDM4C inh: KDM4C (human) demethylase inhibition; Q9H3R0; GST-KDM4C 2-372, H3K9me3 peptide, LANCE TR-FRET; inhibition, % at 12.5 µM; 96,000 compounds, 0.15% hits; AID 720574;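 active = mean replicate inhibition above about 25%, with at least 55% of replicates also reaching it, limit read from the data, passing the limit was not always enough; inconclusive = only one of those two conditions met; inactive = neither condition met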
Target sequence (Q9H3R0 2-372 limits assumed): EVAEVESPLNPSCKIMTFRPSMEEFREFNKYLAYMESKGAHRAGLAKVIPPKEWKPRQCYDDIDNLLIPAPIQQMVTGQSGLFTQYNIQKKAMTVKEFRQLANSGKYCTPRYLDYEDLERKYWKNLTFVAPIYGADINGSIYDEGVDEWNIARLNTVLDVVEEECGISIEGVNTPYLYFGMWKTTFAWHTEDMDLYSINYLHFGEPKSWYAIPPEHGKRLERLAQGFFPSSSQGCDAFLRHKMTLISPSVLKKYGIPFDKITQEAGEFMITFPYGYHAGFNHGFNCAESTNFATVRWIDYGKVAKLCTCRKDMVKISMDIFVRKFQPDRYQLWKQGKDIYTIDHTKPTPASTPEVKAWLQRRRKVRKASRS
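Material: GST-tagged GASC-1 (JMJD2C) catalytic fragment, aa 2-372 / Quantity: enzyme final amount 10 nM / Medium: HEPES buffer, pH 7.5, plus ascorbate / Doses: one test concentration per compound / Incubation: 30 min reaction, 60 min detection, RT / Measured by: LANCE TR-FRET / Read-out: inhibition from TR-FRET ratio decrease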
IDH1 mut inh: blocks human IDH1 R132H reductase activity; O75874; diaphorase/resazurin fluorescence, 60 min; inhibition, % at 10 µM; 70,000 compounds, 0.18% hits; in the data active = inhibition above about 34%; inconclusive = no clear call, values can overlap the other calls; inactive = below about 11%
Target sequence (O75874 whole entry R132H): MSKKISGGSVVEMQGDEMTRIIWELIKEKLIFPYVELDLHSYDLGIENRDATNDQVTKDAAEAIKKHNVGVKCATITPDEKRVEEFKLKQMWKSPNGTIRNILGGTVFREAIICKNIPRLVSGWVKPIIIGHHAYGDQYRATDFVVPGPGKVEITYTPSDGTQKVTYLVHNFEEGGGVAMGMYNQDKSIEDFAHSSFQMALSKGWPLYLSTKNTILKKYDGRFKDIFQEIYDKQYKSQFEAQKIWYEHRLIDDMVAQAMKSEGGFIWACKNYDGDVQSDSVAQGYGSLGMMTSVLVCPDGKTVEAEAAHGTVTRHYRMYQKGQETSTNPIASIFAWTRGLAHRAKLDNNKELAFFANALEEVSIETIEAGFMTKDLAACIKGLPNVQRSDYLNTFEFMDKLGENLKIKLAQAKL
T cruzi growth-2: blocks T. cruzi growth in NIH3T3 host cells; shares compounds with T cruzi growth-1; T. cruzi beta-gal in NIH3T3, GalScreen luminescence, 90 h; inhibition, % at 8.35 µM; 5,600 compounds, 72% hits;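 active = mean replicate inhibition above about 95% and at least 55% of replicates individually reaching it, limit read from the data; inconclusive = only one of the two criteria is met; inactive = neither criterion is met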
T cruzi growth-3: inhibitors of T. cruzi proliferation | shares compounds with T cruzi growth-1 | T. cruzi beta-gal in NIH3T3, GalScreen luminescence, 90 h | inhibition, % at 2.09 µM | 5,600 compounds, 21% hits | AID 651740;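 active = mean inhibition above about 95%, with at least 55% of replicates also reaching it, limit read from the data; inconclusive = meets just one of the two conditions; inactive = meets neither condition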
3T3 cytotox: kills mouse NIH/3T3 fibroblasts | shares compounds with T cruzi growth-1 | cytotoxicity (signal decrease), % at 8.35 µM | 5,600 compounds, 14% hits | NIH/3T3 viability, CellTiter-Glo ATP luminescence, 90 h;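 active = mean signal decrease across replicates above about 35% based on untreated-well scatter, with enough replicates individually passing, limit read from the data; inconclusive = no rule stated though some were filed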
3T3 cytotox 2: NIH/3T3 (mouse) viability loss; shares compounds with T cruzi growth-1; NIH/3T3 viability, CellTiter-Glo ATP luminescence, 90 h; inhibition, % at 24.9 µM; 5,600 compounds, 56% hits; AID 651744;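 active = mean loss of cell viability signal at or above a set limit, and enough replicates individually reaching it; inconclusive = meets only the mean limit or only the replicate share; inactive = meets neither condition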
Of the large screens only hits and unclear results are named; the others gave an inactive call (follow-up assays come after a bar, where shown). This excerpt belongs to a sample that is enriched for hits.

Cc1ccc(S(=O)(=O)Nc2ccc3c(c2)C(=O)N([C@@H](C)CO)C[C@H](C)[C@H](CN(C)Cc2ccc(C(F)(F)F)cc2)O3)cc1	T cruzi growth-1 99 | T cruzi growth-2 103 | T cruzi growth-3 100 | 3T3 cytotox inactive | 3T3 cytotox 2 99
CCc1cnc(N2[C@H](C#N)[C@H](c3ccc(C4=CCCCC4)cc3)[C@H]2CO)s1	none (no result: KDM4C inh, IDH1 mut inh)
COc1cccc(-c2ccc([C@H]3[C@H](CO)N4CCCCN(C(=O)c5ccc6c(c5)OCO6)C[C@@H]34)cc2)c1	T cruzi growth-1 109.4 (no result: IDH1 mut inh) | T cruzi growth-2 101.5 | T cruzi growth-3 inactive | 3T3 cytotox 39.8 | 3T3 cytotox 2 72.4
C[C@@H]1CCCCO[C@H](CN(C)Cc2ccc3c(c2)OCO3)[C@H](C)CN([C@@H](C)CO)C(=O)c2cc(NC(=O)Nc3ccc4c(c3)OCO4)ccc2O1	none (no result: IDH1 mut inh)
C[C@@H]1CCCCO[C@H](CN(C)C(=O)CCC(F)(F)F)[C@H](C)CN([C@@H](C)CO)C(=O)c2cc(NC(=O)c3ccccc3)ccc2O1	none
C[C@@H]1CCCCO[C@@H](CN(C)S(C)(=O)=O)[C@@H](C)CN([C@@H](C)CO)C(=O)c2cc(N(C)C)ccc2O1	none (no result: IDH1 mut inh)
C[C@H](CO)N1C[C@H](C)[C@@H](CN(C)Cc2ccccc2)Oc2c(cccc2N(C)C)C1=O	none (no result: KDM4C inh)
C[C@@H]1CN([C@H](C)CO)S(=O)(=O)c2ccc(C#Cc3ccccn3)cc2O[C@@H]1CN(C)C	none (no result: T cruzi growth-1)
CCCN(C)C[C@@H]1Oc2cc(C#Cc3cccc(F)c3)ccc2S(=O)(=O)N([C@H](C)CO)C[C@@H]1C	T cruzi growth-1 108 | T cruzi growth-2 107 | T cruzi growth-3 inactive | 3T3 cytotox inactive | 3T3 cytotox 2 106
C[C@@H]1CN([C@@H](C)CO)S(=O)(=O)c2ccc(-c3cncnc3)cc2O[C@H]1CN(C)CC1CC1	none
Cc1cccc(NC(=O)CSc2nc3sc(C)c(C)c3c(=O)n2C)c1C	none (no result: T cruzi growth-1, KDM4C inh)
C[C@@H]1CN([C@H](C)CO)C(=O)c2cc(C#Cc3cccc(F)c3)cnc2O[C@@H]1CN(C)C(=O)C1CCCCC1	none (no result: IDH1 mut inh)
C[C@H]1CCCCO[C@@H](CN(C)C(=O)Nc2ccc(C(F)(F)F)cc2)[C@@H](C)CN([C@@H](C)CO)C(=O)c2cc(NC(=O)C3CCCCC3)ccc2O1	T cruzi growth-1 96.5 (no result: IDH1 mut inh) | T cruzi growth-2 103.5 | T cruzi growth-3 104.9 | 3T3 cytotox inactive | 3T3 cytotox 2 inactive
CCC(=O)N[C@H]1C=C[C@@H](CC(=O)NCc2cc(F)cc(F)c2)O[C@@H]1CO	none
C[C@@H]1CN([C@H](C)CO)S(=O)(=O)c2ccc(C3=CCCC3)cc2O[C@H]1CN(C)Cc1ccccc1	none
CC(C)C#Cc1ccc2c(c1)O[C@@H](CN(C)C(=O)c1ccncc1)[C@H](C)CN([C@@H](C)CO)S2(=O)=O	none
C[C@@H]1CN([C@@H](C)CO)S(=O)(=O)c2ccc(C#Cc3ccccc3)cc2O[C@H]1CN(C)C(=O)CN(C)C	T cruzi growth-1 102 | T cruzi growth-2 100 | T cruzi growth-3 inactive | 3T3 cytotox inactive | 3T3 cytotox 2 103
C[C@H](CO)N1C[C@H](C)[C@@H](CN(C)Cc2ccc(F)cc2)Oc2cc(C#Cc3ccccn3)ccc2S1(=O)=O	T cruzi growth-1 126.8 | T cruzi growth-2 105.8 | T cruzi growth-3 102.4 | 3T3 cytotox inactive | 3T3 cytotox 2 inactive
C/C=C/c1ccc([C@H]2[C@H]3CN(C(=O)Nc4ccc(OC)cc4)CC(=O)N3[C@H]2CO)cc1	none (no result: T cruzi growth-1, IDH1 mut inh)
C[C@@H]1CN([C@@H](C)CO)C(=O)c2cccc(NC(=O)c3nc4ccccc4s3)c2O[C@@H]1CN(C)Cc1ccc(C(=O)Nc2ccccc2N)cc1	none (no result: IDH1 mut inh)
CN(C)CCCNC(=O)C[C@@H]1CC[C@@H](NC(=O)c2ccccc2F)[C@@H](CO)O1	none
COCCNC(=O)C[C@H]1CC[C@@H]2[C@H](COC[C@@H](O)CN2Cc2cccc(-c3ccncc3)c2)O1	T cruzi growth-1 109 (no result: IDH1 mut inh) | T cruzi growth-2 inactive | T cruzi growth-3 inactive | 3T3 cytotox inactive | 3T3 cytotox 2 inactive
O=C(c1ccccn1)N1CC[C@H]2[C@H](CO)Nc3ccc(C#Cc4cccnc4)cc3[C@H]21	none (no result: IDH1 mut inh)
C[C@@H]1CN([C@H](C)CO)C(=O)c2cc(C#CCC3CCCC3)cnc2O[C@H]1CN(C)C(=O)CC1CC1	T cruzi growth-1 inconclusive | T cruzi growth-2 96.4 | T cruzi growth-3 inactive | 3T3 cytotox inactive | 3T3 cytotox 2 83.0
CN(C)C(=O)c1cccc(-c2ccc([C@@H]3[C@H](C#N)N(C(=O)C4CCC4)[C@H]3CO)cc2)c1	T cruzi growth-1 100 (no result: IDH1 mut inh) | T cruzi growth-2 inactive | T cruzi growth-3 inactive | 3T3 cytotox inactive | 3T3 cytotox 2 inactive
N#Cc1ccc(-c2ccc3c(c2)[C@H]2[C@H](CCN2C(=O)C2CCC2)[C@@H](CO)N3)cc1	none (no result: T cruzi growth-1, IDH1 mut inh)
Cc1ccc(S(=O)(=O)N2C[C@@H](O)COC[C@H]3O[C@@H](CC(=O)N[C@H]4CCN(Cc5ccccc5)C4)CC[C@@H]32)cc1	T cruzi growth-1 99 (no result: IDH1 mut inh) | T cruzi growth-2 106 | T cruzi growth-3 inactive | 3T3 cytotox inactive | 3T3 cytotox 2 inactive
CCOC(=O)c1c(NC(=S)Nc2nc(C)cc(C)n2)sc(C)c1-c1ccccc1	none (no result: T cruzi growth-1, KDM4C inh)
C[C@H]1CCCCO[C@H](CN(C)Cc2ccc(C(F)(F)F)cc2)[C@@H](C)CN([C@@H](C)CO)C(=O)c2cc(NC(=O)NC3CCCCC3)ccc2O1	none
COc1ccccc1S(=O)(=O)N(C)C[C@@H]1Oc2ncc(-c3ccc(C)cc3)cc2C(=O)N([C@@H](C)CO)C[C@@H]1C	none
COc1ccccc1CNC(=O)C[C@H]1CC[C@H]2[C@@H](COC[C@@H](O)CN2Cc2ccc3c(c2)OCO3)O1	none (no result: IDH1 mut inh)
Cc1ccccc1S(=O)(=O)N(C)C[C@H]1OCc2ccccc2-c2c(n(C)c3ccccc23)C(=O)N([C@@H](C)CO)C[C@@H]1C	T cruzi growth-1 inconclusive (no result: IDH1 mut inh) | T cruzi growth-2 100.8 | T cruzi growth-3 inactive | 3T3 cytotox inactive | 3T3 cytotox 2 inconclusive
C[C@@H]1CCCCO[C@H](CN(C)C(=O)Nc2ccccc2)[C@H](C)CN([C@@H](C)CO)C(=O)c2cc(NS(C)(=O)=O)ccc2O1	none
OC[C@H]1[C@H](c2ccc(C#Cc3ccccc3F)cc2)[C@@H]2CN(Cc3cncnc3)CCCCN12	T cruzi growth-1 113.5 (no result: IDH1 mut inh) | T cruzi growth-2 99.1 | T cruzi growth-3 inactive | 3T3 cytotox inconclusive | 3T3 cytotox 2 105.5
CCn1c(SCC(=O)Nc2cccc(Cl)c2Cl)nnc1-c1ccc([N+](=O)[O-])cc1	none (no result: T cruzi growth-1, KDM4C inh)
C[C@H](CO)N1C[C@H](C)[C@@H](CN(C)Cc2ccc3c(c2)OCO3)Oc2ccc(NS(=O)(=O)c3ccccc3)cc2C1=O	none
